Bioassay records: PubChem, The Scripps Research Institute Molecular Screening Center
Compounds with a hit are over-represented: about 0.75% of the library has one in this group of screens.
ZTA DNA inh – blocks Epstein-Barr virus ZTA, an EBNA-1 counter-screen. inhibition, % at 11 µM. 320,000 compounds, 0.15% hits. ZTA-DNA binding, fluorescence polarization. P03206; in the data active means inhibition above about 33%
Target sequence (P03206 whole entry, looked up): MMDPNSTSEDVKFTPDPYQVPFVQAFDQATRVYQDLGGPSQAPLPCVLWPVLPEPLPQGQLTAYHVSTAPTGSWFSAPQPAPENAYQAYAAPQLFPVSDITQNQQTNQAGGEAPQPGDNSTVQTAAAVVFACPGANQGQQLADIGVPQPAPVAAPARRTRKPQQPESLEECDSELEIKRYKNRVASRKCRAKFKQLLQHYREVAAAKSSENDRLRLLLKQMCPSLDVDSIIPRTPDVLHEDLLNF
ARFGAP1 inh – inhibitors of rat ARFGAP1 | Q62848 | Arfgap1-stimulated ARF1 GTP hydrolysis, GDP FP detection | inhibition, % at 16.5 µM | 360,000 compounds, 0.26% hits;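 active means inhibition above a per-plate limit, mean inhibition of low control wells plus 3 SD, cut at about 25% in these data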;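 further: 0% = DMSO wells with enzyme and 100% = wells lacking Arfgap1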
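Material: rat Arfgap1 GAP domain (His6, aa 1-136), purified enzyme. Also added: human ARF1(Δ1-17)-GTP substrate. Compound dosing: 16.5 µM single point, 1.26% DMSO. Timing: enzyme reaction 120 min at 25 °C after 20 min preincubation. Signal: GDP detection by fluorescence polarization. Read-out basis: percent inhibition of GAP-stimulated GDP formation, scaled between DMSO and no-Arfgap1 medians.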
EBNA-1 inhibitor – blocks EBNA-1 binding to DNA. EBNA-1 DNA binding, fluorescence polarization. inhibition, % at 14.8 µM. 300,000 compounds, 0.34% hits; in the data active means inhibition above about 28%
ASAP1 GAP inh – ASAP1 ArfGAP inhibition; 360,000 compounds, 0.19% hits; AID 624377; ASAP1-stimulated ARF1 GTP hydrolysis, GDP FP detection; inhibition, % at 16.5 µM; in the data active means inhibition above about 25%;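 further: 0% = vehicle with enzyme and substrate and 100% = no enzyme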
Target sequence (Q9ULH1 325-724 limits assumed): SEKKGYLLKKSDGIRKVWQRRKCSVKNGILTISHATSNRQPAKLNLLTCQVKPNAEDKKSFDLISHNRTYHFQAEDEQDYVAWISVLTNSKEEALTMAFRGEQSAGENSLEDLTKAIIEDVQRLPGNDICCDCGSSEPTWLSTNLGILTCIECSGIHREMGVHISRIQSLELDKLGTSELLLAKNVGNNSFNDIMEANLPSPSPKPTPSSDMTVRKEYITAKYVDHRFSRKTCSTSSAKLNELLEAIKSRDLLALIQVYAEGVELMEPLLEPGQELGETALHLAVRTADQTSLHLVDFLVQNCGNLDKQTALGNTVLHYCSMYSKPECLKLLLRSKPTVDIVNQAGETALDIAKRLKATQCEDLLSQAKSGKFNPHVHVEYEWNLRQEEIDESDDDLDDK
ASAP1 inh confirm – ASAP1 inhibition confirmed. shares compounds with ASAP1 GAP inh. ASAP1-stimulated Arf1 GTPase, GDP fluorescence polarization. inhibition, % at 16.5 µM. 620 compounds, 37% hits. AID 624431;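 active means mean inhibition over triplicates exceeds the hit threshold derived for the earlier primary screening run, cut at about 25% in these data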
ARFGAP1 confirm – rat ARFGAP1 inhibition, confirmed | shares compounds with ARFGAP1 inh | ARFGAP1-stimulated ARF1 GTP hydrolysis, GDP tracer FP | inhibition, % at 16.5 µM | 890 compounds, 30% hits | AID 651608;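 active means average inhibition over triplicates above the hit cutoff set in the earlier primary screen, cut at about 25% in these data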;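 further: 0% = Arfgap1 plus ARF1-GTP with DMSO and 100% = wells lacking Arfgap1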
* = called active by the depositor.

For Cc1cccc(NC(=O)Cn2cnc3c(oc4ccccc43)c2=O)c1C the results were ZTA DNA inh 18, ARFGAP1 inh 29*, EBNA-1 inhibitor 2, ASAP1 GAP inh 33*, ASAP1 inh confirm 49* and ARFGAP1 confirm 59*.
`Cc1c(C(=O)NCc2cccc(Cl)c2)sc(=O)n1Cc1cccc(F)c1` gave ARFGAP1 inh -3 and ASAP1 GAP inh 6.
`Cc1ccc(/C=N/n2c(C)cc(C)c(C#N)c2=O)o1` gave ZTA DNA inh -2, ARFGAP1 inh 4, EBNA-1 inhibitor 4 and ASAP1 GAP inh 4.
For O=C(Cn1cncc1-c1ccc([N+](=O)[O-])cc1)Nc1cccc2ccccc12 the results were ZTA DNA inh -22, ARFGAP1 inh 41*, EBNA-1 inhibitor -11, ASAP1 GAP inh 28*, ASAP1 inh confirm 37* and ARFGAP1 confirm 46*.
Screening CC(C)C[C@H]1COc2c(Cl)cccc2S(=O)(=O)N1Cc1cccc(Cl)c1 returned ARFGAP1 inh 7 and ASAP1 GAP inh -12.
For O=C(COc1ccc2oc(-c3ccco3)cc(=O)c2c1)N1CCCCC1 the results were ZTA DNA inh -16, ARFGAP1 inh 80*, EBNA-1 inhibitor -5, ASAP1 GAP inh 32*, ASAP1 inh confirm 42* and ARFGAP1 confirm 72*.
`COc1ccc(-n2nc(C(=O)NCC(=O)NCc3ccc(F)cc3)c3ccccc3c2=O)cc1OC` gave ZTA DNA inh 11, ARFGAP1 inh 139*, EBNA-1 inhibitor -11, ASAP1 GAP inh 43*, ASAP1 inh confirm 49* and ARFGAP1 confirm 88*.
Screening COc1ccc(-n2nnnc2SCC(=O)c2ccc3c(c2)OCCO3)c(OC)c1 returned ZTA DNA inh 4, ARFGAP1 inh 59*, EBNA-1 inhibitor 4, ASAP1 GAP inh 53*, ASAP1 inh confirm 51* and ARFGAP1 confirm 135*.
Screening Nc1[nH]c(C(=O)c2ccccc2)c(-c2cccc3ccccc23)c1C(=O)c1ccc(Br)cc1 returned ARFGAP1 inh -5 and ASAP1 GAP inh -4.
COC(=O)c1cc2c(c3c4ccccc4n(S(=O)(=O)c4ccccc4)c13)C(=O)N(C)C2 was read as ARFGAP1 inh -4 and ASAP1 GAP inh 5.
`Cc1cc(C(=O)COC(=O)CC(NC(N)=O)c2ccc(Cl)cc2)c(C)n1C` (configuration not stated) gave ARFGAP1 inh 8 and ASAP1 GAP inh 4.
`COCC1CN(CCc2ccc(F)cc2)S(=O)(=O)c2c(OCCN3C(=O)[C@@H]4[C@H](C3=O)[C@@H]3C=C[C@H]4C3)cccc2O1` (some centres not stated) gave ARFGAP1 inh -8 and ASAP1 GAP inh -3.
Screening COc1ccc(CC(=O)Nc2sc3c(c2C(N)=O)CCCC3)cc1 returned ZTA DNA inh -4, ARFGAP1 inh -6, EBNA-1 inhibitor -12 and ASAP1 GAP inh 10.
Screening COc1c(-c2ccc(O)cc2)oc2cc(O)cc(O)c2c1=O returned ZTA DNA inh 7, ARFGAP1 inh -8, EBNA-1 inhibitor -8 and ASAP1 GAP inh 4.
For COc1ccc([N+](=O)[O-])cc1NC(=O)c1ccc(Br)s1 the results were ZTA DNA inh 2, ARFGAP1 inh 36*, EBNA-1 inhibitor -5, ASAP1 GAP inh 38*, ASAP1 inh confirm 54* and ARFGAP1 confirm 68*.
Screening COc1ccc(/C=C2\Oc3cc(OCC(=O)N4CCC(C(=O)O)CC4)ccc3C2=O)c(OC)c1OC returned ZTA DNA inh -2, ARFGAP1 inh 31*, EBNA-1 inhibitor -9, ASAP1 GAP inh 32*, ASAP1 inh confirm 35* and ARFGAP1 confirm 41*.
Screening COc1ccc(-c2cc(NC=O)c3ncc(-c4ccc(C(C)=O)cc4)n3c2)cc1OC returned ARFGAP1 inh 28*, ASAP1 GAP inh 45*, ASAP1 inh confirm 61* and ARFGAP1 confirm 50*.
Screening Cc1cc(N2CCN(C)CC2)nc2ccc(NC(=O)c3cccnc3Cl)cc12 returned ZTA DNA inh 7, ARFGAP1 inh 29*, EBNA-1 inhibitor 3, ASAP1 GAP inh 49*, ASAP1 inh confirm 25* and ARFGAP1 confirm 28*.
Screening CC[n+]1ccc(/C=C/c2ccc(N(C)C)cc2)c2ccccc21 returned ARFGAP1 inh 37*, ASAP1 GAP inh 43*, ASAP1 inh confirm 53* and ARFGAP1 confirm 50*.
Screening Cc1cc([N+](=O)[O-])c(C)cc1-c1ccc(/C=N/NC(=O)Cn2nnnc2N)o1 returned ZTA DNA inh 3, ARFGAP1 inh 67*, EBNA-1 inhibitor 1, ASAP1 GAP inh 65*, ASAP1 inh confirm 1 and ARFGAP1 confirm 35*.
Screening COc1cc(/C=C/C(=O)Nc2ccc3nc4n(c(=O)c3c2)CCCC4)cc(OC)c1OC returned ZTA DNA inh -6, ARFGAP1 inh 25*, EBNA-1 inhibitor -11, ASAP1 GAP inh 27*, ASAP1 inh confirm 43* and ARFGAP1 confirm 38*.
O=C(Nc1cccc(-c2cnc3ccccc3n2)c1)c1cccc(NC(=O)c2ccco2)c1 was read as ZTA DNA inh 18, ARFGAP1 inh 101*, EBNA-1 inhibitor 12, ASAP1 GAP inh 102*, ASAP1 inh confirm 91* and ARFGAP1 confirm 126*.
O=C(O)CSc1cc(NS(=O)(=O)c2cccc([N+](=O)[O-])c2)c2ccccc2c1O was read as ARFGAP1 inh 25*, ASAP1 GAP inh 28*, ASAP1 inh confirm 14 and ARFGAP1 confirm -9.
Cc1cc(C(=O)COC(=O)c2n[nH]c3ccccc23)c(C)n1C was read as ZTA DNA inh -3, ARFGAP1 inh 33*, EBNA-1 inhibitor 0, ASAP1 GAP inh 34*, ASAP1 inh confirm 35* and ARFGAP1 confirm 52*.
Screening CCCCN(CC)CCCNC(=O)c1cc2c(-c3ccc(OC)c(OC)c3)nn(C)c2s1 returned ZTA DNA inh 13, ARFGAP1 inh 27*, EBNA-1 inhibitor -2, ASAP1 GAP inh 34*, ASAP1 inh confirm 72* and ARFGAP1 confirm 74*.
Screening Cc1cc(C2(c3ccc(O)c(C)c3)OC(=O)c3ccccc32)ccc1O returned ZTA DNA inh -14, ARFGAP1 inh 20, EBNA-1 inhibitor -12 and ASAP1 GAP inh -3.
CN(Cc1ccccc1F)C(=O)CN1c2cccc3cccc(c23)S1(=O)=O was read as ZTA DNA inh -10, ARFGAP1 inh 29*, EBNA-1 inhibitor 3, ASAP1 GAP inh 30*, ASAP1 inh confirm 41* and ARFGAP1 confirm 51*.
`Cc1ccc(Nc2ncccc2C(=O)NCc2cccs2)c(C)c1` gave ZTA DNA inh -5, ARFGAP1 inh 24, EBNA-1 inhibitor -7 and ASAP1 GAP inh 7.
For COc1ccc(C2CC(=O)C(c3ccc4ccccc4c3)=CN2Cc2ccccc2)cc1 (configuration not stated) the results were ARFGAP1 inh 0 and ASAP1 GAP inh -6.
`Cc1ccc(/C=N/NC(=O)c2ccc(Cn3cc([N+](=O)[O-])cn3)o2)cc1` gave ZTA DNA inh 0, ARFGAP1 inh 2, EBNA-1 inhibitor 10 and ASAP1 GAP inh 0.
Screening Fc1ccc(Nc2cncc(-c3ccsc3)c2)cc1Cl returned ARFGAP1 inh 29*, ASAP1 GAP inh 39*, ASAP1 inh confirm 14 and ARFGAP1 confirm 5.
